Data from ChEMBL document CHEMBL1177727, “Diarylaniline derivatives as a distinct class of HIV-1 non-nucleoside reverse transcriptase inhibitors” (J Med Chem, 2010).
Activity calls are given as the source filed them. The calls are words filed in the database; no cut-off is given here.

Legend:
[1] = target: Human immunodeficiency virus type 1 reverse transcriptase (Human immunodeficiency virus 1) (UniProt Q72547); test: Inhibition of HIV1 DH012 reverse transcriptase
In short: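 Reverse transcriptase activity of primary isolate HIV-1 DH012 measured with a colorimetric HIV-1 RT kit following the manufacturer's protocol, in the presence of various compound concentrations. The kit reads RNA-dependent DNA polymerase activity.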

[2] = Selectivity index, ratio of CC50 for human H9 cells to EC50 for HIV1 3B; assay type: toxicity, cell-based
In short: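 SI = CC50/EC50 in H9 cells. Toxicity by XTT on mock-infected H9 cultures set up identically to the HIV-1 IIIB infection wells (same drug concentrations, media changes days 1 and 4, 6-day culture).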

[3] = tested on: Human immunodeficiency virus 1; test: Resistant fold, ratio of EC50 for HIV1 with reverse transcriptase A17 (K103N, Y181C) mutant to EC50 for wild type HIV1 3B; assay type: functional
[4] = tested on: Human immunodeficiency virus 1; test: Antiviral activity against HIV1 with reverse transcriptase 6005MR mutant infected in human MT2 cells assessed as inhibition of p24 antigen production after 4 days by ELISA; assay type: functional, organism-based; settings: Human immunodeficiency virus 1, MT2, 96 h
In short: (§1)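 Drug-resistant HIV-1 strains (Panacos) at MOI 0.001 TCID₅₀/cell, mixed with compound dilutions in RPMI 1640/10% FBS and cells at 6×10⁵ cells/mL, 37 °C. Compound-containing fresh medium added on day 2; supernatant p24 ELISA on day 4. Averages of three independent assays.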

[5] = tested on: Human immunodeficiency virus 1; test: Antiviral activity against HIV1 with reverse transcriptase Y181C mutant infected in human MT2 cells assessed as inhibition of p24 antigen production after 4 days by ELISA; assay type: functional, organism-based; settings: Human immunodeficiency virus 1, MT2, 96 h; in short: as §1
[6] = tested on: Human immunodeficiency virus 1; test: Antiviral activity against HIV1 with reverse transcriptase A17 (K103N, Y181C) mutant infected in human MT2 cells assessed as inhibition of p24 antigen production after 4 days by ELISA; assay type: functional, organism-based; settings: Human immunodeficiency virus 1, MT2, 96 h; in short: as §1
[7] = tested on: Human immunodeficiency virus 1; test: Antiviral activity against HIV1 3B infected in human H9 cells assessed as inhibition of viral replication after 6 days by p24 antigen based assay; assay type: functional, organism-based
In short: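 H9 cells (3 × 10⁵ cells/mL) infected with HIV-1 IIIB, 125 TCID₅₀ per well, with drug diluted from 10 mg/mL DMSO master stocks; screening at 100, 20, 4, 0.8 µg/mL, with further dilutions for actives. Media replaced on days 1 and 4; supernatant p24 antigen capture on day 6. Run alongside AZT control; averages of three independent assays.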

[8] = tested on: Human immunodeficiency virus 1; test: Antiviral activity against wild type HIV1 3B infected in human MT2 cells assessed as inhibition of p24 antigen production after 4 days by ELISA; assay type: functional, organism-based; settings: Human immunodeficiency virus 1, 3B, MT2, 96 h
In short: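 1 × 10⁴ MT-2 cells infected with HIV-1 IIIB (100 TCID₅₀) in RPMI 1640/10% FBS with graded compound overnight, then compound-free medium. Day-4 supernatants lysed in Triton X-100 and p24 measured by sandwich ELISA (HIVIG capture, anti-p24 mAb, TMB, A450) against a recombinant p24 standard curve. Triplicates; EC50 from percent inhibition via median-effect analysis.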

H9 = test: Cytotoxicity against human H9 cells after 6 days by XTT assay; assay type: cell-based; settings: h9, 144 h
In short: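 Mock-infected H9 human T cells (3 × 10⁵ cells/mL in RPMI 1640 with 10% fetal calf serum and L-glutamine, 37 °C, 5% CO₂) exposed to samples diluted from 10 mg/mL DMSO master stocks (screening at 100, 20, 4, 0.8 µg/mL). Media replaced on days 1 and 4, assay ended day 6. Viability by XTT, 50% cytotoxic concentration taken. Mean of three independent assays.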

[9] = tested on: Human immunodeficiency virus 1; test: Antiviral activity against HIV1 with reverse transcriptase 8605MR mutant infected in human MT2 cells assessed as inhibition of p24 antigen production after 4 days by ELISA; assay type: functional, organism-based; settings: Human immunodeficiency virus 1, MT2, 96 h; in short: as §1
[10] = Human immunodeficiency virus 1, 3B, H9, 144 h, read-out: EC50

Row | Compound | Ratio CC50/EC50 [2] | EC50 [7, 10] [µM] | CC50 (H9) [µM] | other results
1 | Cc1cc(C#N)cc(C)c1Oc1cc(Nc2ccc(C#N)cc2)c(N)cc1[N+](=O)[O-] | 20887 | 0.003 | 62.7 | Activity [1]: Active; Ratio EC50 [3]: 18.9; EC50 [4]: 0.005 µM; EC50 [5]: 0.504 µM; EC50 [6]: 0.231 µM; EC50 [8]: 0.005 µM; EC50 [9]: 0.005 µM
2 | Cc1cc(Br)cc(C)c1Oc1cc(Nc2ccc(C#N)cc2)c(N)cc1[N+](=O)[O-] | 2842 | 0.016 | – | Ratio EC50 [3]: 20.3; EC50 [4]: 0.007 µM; EC50 [5]: 1.3 µM; EC50 [6]: 0.254 µM; EC50 [8]: 0.008 µM; CC50 (H9; 144 h): 45.5 µM; EC50 [9]: 0.02 µM
3 | Cc1ccnc2c1NC(=O)c1cccnc1N2C1CC1 [NEVIRAPINE] | – | – | – | EC50 [4]: > 3.7 µM; EC50 [5]: > 3.7 µM; EC50 [6]: > 3.7 µM; EC50 [8]: 0.053 µM; EC50 [9]: > 3.7 µM
4 | Cc1cc(C)c(Oc2ccc(N)c(Nc3ccc(C#N)cc3)c2)c(C)c1 | 699 | 0.073 | 51 | –
5 | Cc1cc(Br)cc(C)c1Oc1cc(Nc2ccc(C#N)cc2)c([N+](=O)[O-])cc1[N+](=O)[O-] | > 301 | 0.172 | > 51.8 | –
6 | Cc1cc(C#N)cc(C)c1Oc1cc(Nc2ccc(C#N)cc2)c([N+](=O)[O-])cc1[N+](=O)[O-] | > 14 | 4.19 | > 58.3 | –
7 | Cc1cc(Br)cc(C)c1Oc1ccc(N)c(Nc2ccc(C#N)cc2)c1 | 949 | 0.047 | 44.6 | –
8 | Cc1cc(Br)cc(C)c1Oc1ccc([N+](=O)[O-])c(Nc2ccc(C#N)cc2)c1 | > 180 | 0.317 | > 57.1 | –
9 | Cc1cc(Br)cc(C)c1Oc1cc(Nc2ccc(Cl)cc2)c([N+](=O)[O-])cc1[N+](=O)[O-] | – | – | – | EC50 ([7]; h9): Not Active
10 | Cc1cc(Br)cc(C)c1Oc1cc(Nc2ccc(C#N)cc2)c(N)cc1N | 238 | 0.161 | 38.4 | –
11 | Cc1cc(C)c(Oc2cc(Nc3ccc(C#N)cc3)c(N)cc2[N+](=O)[O-])c(C)c1 | 520 | 0.062 | 32.2 | –
12 | Cc1cccc(C)c1Oc1ccc([N+](=O)[O-])c(Nc2ccc(C#N)cc2)c1 | 22 | 3.15 | 69.6 | –
13 | COc1ccc(Nc2cc(Oc3c(C)cc(C)cc3C)c([N+](=O)[O-])cc2[N+](=O)[O-])cc1 | > 20 | 2.99 | > 59.1 | –
14 | COc1ccc(Nc2cc(Oc3c(C)cc(Br)cc3C)c([N+](=O)[O-])cc2[N+](=O)[O-])cc1 | 14 | 3.63 | 51.2 | –
15 | Cc1cc(C#N)cc(C)c1Oc1ccc(N)c(Nc2ccc(C#N)cc2)c1 | 711 | 0.07 | 49.8 | –
16 | Cc1cc(C#N)cc(C)c1Oc1nc(Nc2ccc(C#N)cc2)nc(N)c1Br [ETRAVIRINE] | – | – | – | Ratio EC50 [3]: 9.9; EC50 [6]: 0.575 µM; EC50 [8]: 0.058 µM
17 | Cc1ccc(Nc2cc(Oc3c(C)cc(Br)cc3C)c([N+](=O)[O-])cc2[N+](=O)[O-])cc1 | 12 | 4.31 | 53 | –
18 | COc1ccc(Nc2cc(Oc3c(C)cccc3C)c([N+](=O)[O-])cc2[N+](=O)[O-])cc1 | > 16 | 3.84 | > 61.1 | –
19 | Cc1cc(C=O)cc(C)c1Oc1ccc([N+](=O)[O-])c(Nc2ccc(C#N)cc2)c1 | 6 | 2.19 | 14.2 | –
20 | Cc1cc(Br)cc(C)c1Oc1cc(Nc2ccc(C#N)cc2)c(N)cc1[N+](=O)[O-].Cl | 3035 | – | – | EC50 ([7]; h9, read-out: EC50): 0.012 µM
21 | Cc1cc(C)c(Oc2cc(Nc3ccc(C#N)cc3)c([N+](=O)[O-])cc2[N+](=O)[O-])c(C)c1 | > 214 | 0.28 | > 59.8 | –
22 | Cc1cc(C=O)cc(C)c1Oc1cc(Nc2ccc(C#N)cc2)c([N+](=O)[O-])cc1[N+](=O)[O-] | 38 | 1.53 | 57.9 | –
23 | Cc1cn([C@H]2C[C@H](N=[N+]=[N-])[C@@H](CO)O2)c(=O)[nH]c1=O [ZIDOVUDINE] | 36019 | 0.052 | 1870 | –
24 | Cc1cc(Br)cc(C)c1Oc1cc(Nc2ccc([N+](=O)[O-])cc2)c([N+](=O)[O-])cc1[N+](=O)[O-] | > 1 | > 49.7 | > 49.7 | –
25 | Cc1cc(C#N)cc(C)c1Oc1cc(Nc2ccc(C#N)cc2)c(N)cc1N | 1698 | 0.03 | 51 | Activity [1]: Active; Ratio EC50 [3]: 73.3; EC50 [4]: 0.033 µM; EC50 [5]: 1.73 µM; EC50 [6]: 1.24 µM; EC50 [8]: 0.065 µM; EC50 [9]: 0.138 µM
26 | Cc1cc(C)c(Oc2ccc([N+](=O)[O-])c(Nc3ccc(C#N)cc3)c2)c(C)c1 | > 1000 | 0.067 | > 67 | –
27 | Cc1cc(C)c(Oc2cc(Nc3ccc(C#N)cc3)c(N)cc2N)c(C)c1 | 714 | 0.07 | 50 | –
28 | Cc1cccc(C)c1Oc1cc(Nc2ccc(C#N)cc2)c(N)cc1N | 16 | 3.23 | 53.2 | –
29 | Cc1cccc(C)c1Oc1cc(Nc2ccc(C#N)cc2)c([N+](=O)[O-])cc1[N+](=O)[O-] | > 113 | 0.545 | > 61.9 | –
30 | Cc1cc(C#N)cc(C)c1Oc1ccc([N+](=O)[O-])c(Nc2ccc(C#N)cc2)c1 | > 313 | 0.208 | > 65.1 | –
